Experimental data: ChEMBL document CHEMBL3739331, “Synthesis and Bioactivities of Kanamycin B-Derived Cationic Amphiphiles” (J Med Chem, 2015)
In brackets after ≈: the same amount, converted by molar mass. Activity calls are given as the source filed them. No cut-off for these calls is given here.

Columns and labels:
[1] = Hemolytic activity against mouse RBC at 7.8 ug/ml after 60 mins; assay type: ADME, cell-based, Erythrocyte; conditions: red blood cells, read-out: Activity
[2] = Hemolytic activity against mouse RBC at 62.5 ug/ml after 60 mins; assay type: ADME, cell-based, Erythrocyte; conditions: red blood cells, read-out: Activity
[3] = Hemolytic activity against mouse RBC at 100 to 500 ug/ml after 60 mins; assay type: ADME, cell-based; conditions: erythrocyte, 1 h
[4] = system: Klebsiella pneumoniae; assay: Antibacterial activity against Klebsiella pneumoniae ATCC 27736 by microdilution method; assay type: functional
Method in brief: (§1)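 Broth microdilution MIC against the named bacterial strain, reported in μg/mL; each determination run at least in duplicate.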

[5] = Activity of AAC(3)-4 (unknown origin) assessed as compound acetylation activity by Ellman's method
[6] = system: Bacillus subtilis; assay: Antibacterial activity against Bacillus subtilis 168 by microdilution method; assay type: functional; conditions: subsp. subtilis str. 168; method in brief: as §1
[7] = system: Staphylococcus aureus; assay: Antibacterial activity against methicillin-resistant Staphylococcus aureus by microdilution method; assay type: functional
Method in brief: (§2)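 Broth microdilution MIC, in μg/mL, against a panel of Gram-positive and Gram-negative strains. Run at least in duplicate.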

[8] = system: Mycolicibacterium smegmatis; assay: Antibacterial activity against Mycobacterium smegmatis MC2 155 by microdilution method; assay type: functional; conditions: str. MC2 155; method in brief: as §2
[9] = system: Staphylococcus aureus; assay: Antibacterial activity against Staphylococcus aureus ATCC 29213 by microdilution method; assay type: functional; method in brief: as §1
[10] = system: Staphylococcus aureus; assay: Antibacterial activity against Staphylococcus aureus NRS382 (USA 100) by microdilution method; assay type: functional; method in brief: as §1
[11] = system: Staphylococcus aureus; assay: Antibacterial activity against Staphylococcus aureus NRS383 (USA 200) by microdilution method; assay type: functional; method in brief: as §1
[12] = system: Staphylococcus aureus; assay: Antibacterial activity against Staphylococcus aureus NRS385 (USA 300) by microdilution method; assay type: functional; method in brief: as §2
[13] = system: Staphylococcus aureus; assay: Antibacterial activity against Staphylococcus aureus NRS22 (USA 600) by microdilution method; assay type: functional; method in brief: as §1
[14] = system: Staphylococcus epidermidis; assay: Antibacterial activity against Staphylococcus epidermidis ATCC 12228 by microdilution method; assay type: functional; method in brief: as §1
[15] = system: Enterococcus; assay: Antibacterial activity against vancomycin-resistant Enterococcus by microdilution method; assay type: functional; method in brief: as §2
[16] = system: Acinetobacter baumannii; assay: Antibacterial activity against Acinetobacter baumannii ATCC 19606 by microdilution method; assay type: functional; method in brief: as §1
[17] = system: Enterobacter cloacae; assay: Antibacterial activity against Enterobacter cloacae ATCC 13047 by microdilution method; assay type: functional; method in brief: as §1
[18] = system: Escherichia coli; assay: Antibacterial activity against Escherichia coli MC1061 by microdilution method; assay type: functional; method in brief: as §2
[19] = system: Pseudomonas aeruginosa; assay: Antibacterial activity against Pseudomonas aeruginosa ATCC 27853 by microdilution method; assay type: functional; method in brief: as §1
[20] = system: Salmonella enterica; assay: Antibacterial activity against Salmonella enterica ATCC 14028 by microdilution method; assay type: functional; method in brief: as §1
[21] = system: Bacillus subtilis subsp. subtilis str. 168; assay: Activity of Bacillus subtilis 168 APH(2'')-1a assessed as compound phosphorylation activity by Ellman's method
[22] = Activity of AAC(6')-1e/APH(2'')-1a (unknown origin) assessed as compound acetylation activity by Ellman's method
[23] = system: Serratia marcescens; assay: Activity of Serratia marcescens AAC(6')-2d assessed as compound acetylation activity by Ellman's method
[24] = system: Mycobacterium tuberculosis; assay: Activity of Mycobacterium tuberculosis AAC(2')-1c assessed as compound acetylation activity by Ellman's method
[25] = system: Mycobacterium tuberculosis; assay: Activity of Mycobacterium tuberculosis Eis assessed as compound acetylation activity by Ellman's method
[26] = system: Candida albicans; assay: Antifungal activity against azole-resistant Candida albicans ATCC 10231 after 48 hrs by microbroth dilution method; assay type: functional; conditions: ATCC 10231, 48 h
Method in brief: (§3)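 Yeast MIC by broth microdilution, run in duplicate. The aminoglycoside compounds are read as MIC-0 (complete inhibition). Azoles are read as MIC-2 (50% inhibition).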

[27] = system: Candida albicans; assay: Antifungal activity against azole-resistant Candida albicans ATCC 64124 after 48 hrs by microbroth dilution method; assay type: functional; conditions: ATCC 64124, 48 h; method in brief: as §3
[28] = system: Candida albicans; assay: Antifungal activity against azole-susceptible Candida albicans ATCC MYA-2876 after 48 hrs by microbroth dilution method; assay type: functional; conditions: ATCC MYA-2876, 48 h; method in brief: as §3
[29] = system: Candida albicans; assay: Antifungal activity against azole-resistant Candida albicans ATCC 90819 after 48 hrs by microbroth dilution method; assay type: functional; conditions: ATCC 90819, 48 h; method in brief: as §3
[30] = system: Candida albicans; assay: Antifungal activity against azole-susceptible Candida albicans ATCC MYA-2310 after 48 hrs by microbroth dilution method; assay type: functional; conditions: ATCC MYA-2310, 48 h; method in brief: as §3
[31] = system: Candida albicans; assay: Antifungal activity against azole-resistant Candida albicans MYA-1237 after 48 hrs by microbroth dilution method; assay type: functional; conditions: MYA-1237, 48 h; method in brief: as §3
[32] = system: Candida albicans; assay: Antifungal activity against azole-resistant Candida albicans MYA-1003 after 48 hrs by microbroth dilution method; assay type: functional; conditions: MYA-1003, 48 h; method in brief: as §3
[33] = system: Aspergillus nidulans; assay: Antifungal activity against Aspergillus nidulans ATCC 38163 after 48 hrs by microbroth dilution method; assay type: functional; conditions: ATCC 38163, 48 h
Method in brief: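 Filamentous fungus MIC by broth microdilution, run in duplicate. All compounds are read as MIC-0 (complete inhibition).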

Q: With CCCCCCCCCCCCCCCCSC[C@@H]1O[C@@H](O[C@@H]2[C@@H](O)[C@H](O[C@@H]3O[C@@H](CN)[C@H](O)[C@@H](O)[C@@H]3N)[C@@H](N)C[C@H]2N)[C@@H](O)[C@H](N)[C@H]1O (stereo in doubt) as the compound, how does the hemolysis at 1 h, 7.8 ug/ml [1] read?
A: 16%

Q: And the hemolysis at 1 h, 62.5 ug/ml [2]?
A: 81%

Q: And the Activity [3]?
A: Toxic

Q: What about the MIC [4] of the same compound?
A: > 128 µg/mL

Q: What about the Activity [5] of the same compound?
A: inactive

Q: What about the MIC [6] of the same compound?
A: > 128 µg/mL

Q: And the MIC [7]?
A: > 128 µg/mL

Q: And the MIC [8]?
A: 8 µg/mL (≈ 11 µM)

Q: And the MIC [9]?
A: > 128 µg/mL

Q: What about the MIC [10] of the same compound?
A: 128 µg/mL (≈ 177 µM)

Q: What about the MIC [11] of the same compound?
A: > 128 µg/mL

Q: What about the MIC [12] of the same compound?
A: > 128 µg/mL

Q: What about the MIC [13] of the same compound?
A: 128 µg/mL (≈ 177 µM)

Q: What about the MIC [14] of the same compound?
A: > 128 µg/mL

Q: And the MIC [15]?
A: 128 µg/mL (≈ 177 µM)

Q: And the MIC [16]?
A: > 128 µg/mL

Q: What about the MIC [17] of the same compound?
A: > 128 µg/mL

Q: And the MIC [18]?
A: > 128 µg/mL

Q: And the MIC [19]?
A: > 128 µg/mL

Q: What about the MIC [20] of the same compound?
A: > 128 µg/mL

Q: And the Activity [21]?
A: inactive

Q: And the Activity [22]?
A: inactive

Q: And the Activity [23]?
A: inactive

Q: What about the Activity [24] of the same compound?
A: inactive

Q: What about the Activity [25] of the same compound?
A: inactive

Q: What about the MIC [26] of the same compound?
A: 3.9 µg/mL (≈ 5.39 µM)

Q: What about the MIC [27] of the same compound?
A: 3.9 µg/mL (≈ 5.39 µM)

Q: What about the MIC [28] of the same compound?
A: 3.9 µg/mL (≈ 5.39 µM)

Q: What about the MIC [29] of the same compound?
A: 3.9 µg/mL (≈ 5.39 µM)

Q: And the MIC [30]?
A: 3.9 µg/mL (≈ 5.39 µM)

Q: What about the MIC [31] of the same compound?
A: 3.9 µg/mL (≈ 5.39 µM)

Q: And the MIC [32]?
A: 3.9 µg/mL (≈ 5.39 µM)

Q: And the MIC [33]?
A: 1.95 µg/mL (≈ 2.69 µM)
